iPSC survival up = increases survival of single human iPS cells; 0.044% of 360,000 active; survival enhancement, % at 20 µM; hiPSC single-cell survival, ATPlite luminescence; 100% = ROCK inhibitor wells, 0% = DMSO; in the data active = survival enhancement above about 18%;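 note: cells exposed to compounds for 16 hours before the ATP read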
TAG inh = inhibitors of triacylglycerol accumulation; H9c2 cells, Nile Red lipid (TAG) fluorescence; cells loaded with 200 µM oleic acid; inhibition, % at 12.5 µM; 0.66% of 230,000 active; AID 651582;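 active = pattern-corrected inhibition of lipid staining of at least 50% with the nuclear-stain viability signal not falling by more than 50%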;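 note: 0% = DMSO wells and 100% = triacsin C control wells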
T cruzi inh = T. cruzi replication inhibition. inhibition, % (no concentration beside the values). T. cruzi beta-gal in NIH3T3, luminescence, 90 h. 1.4% of 300,000 active;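 active = mean inhibition across valid replicates above about 55%, limit read from the data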;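 note: signal also drops with host cell toxicity which is not excluded here; 0% = plate median of DMSO wells and 100% = zero luminescence signal; higher percent means less beta-gal luminescence so fewer parasites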
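Assay system: NIH/3T3 fibroblasts plus reporter T. cruzi. Amount: NIH/3T3 cells, 5,000 per well. Buffer or medium: DMEM, 2% fetal bovine serum. Doses: compound pinned at 50 nL/well, DMSO. Schedule: ≥90 h infection period, 3 h prior cell attachment. Signal: luminescent β-galactosidase signal after 60 min lysis. Read-out: parasite load inhibition, %.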
PG9 binder = small molecules binding HIV-1 gp120 antibody PG9 | TR-FRET gp120-PG9 antibody binding | inhibition, % at 6.7 µM | 0.43% of 360,000 active; in the data active = inhibition above about 8.5%
NR1D1 modulator = modulates human Rev-erb alpha binding to DNA | P20393 | Rev-erbα–FITC-DNA binding, fluorescence polarization, 90 min | activity, % at 10 µM | 0.79% of 370,000 active | AID 1259318;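 active = activity above about 14%, limit read from the data; passing the limit was not always enough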;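 note: 0% = DMSO wells with 35 nM protein and 100% = DMSO wells with 750 nM protein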
Target sequence (P20393 whole entry, looked up): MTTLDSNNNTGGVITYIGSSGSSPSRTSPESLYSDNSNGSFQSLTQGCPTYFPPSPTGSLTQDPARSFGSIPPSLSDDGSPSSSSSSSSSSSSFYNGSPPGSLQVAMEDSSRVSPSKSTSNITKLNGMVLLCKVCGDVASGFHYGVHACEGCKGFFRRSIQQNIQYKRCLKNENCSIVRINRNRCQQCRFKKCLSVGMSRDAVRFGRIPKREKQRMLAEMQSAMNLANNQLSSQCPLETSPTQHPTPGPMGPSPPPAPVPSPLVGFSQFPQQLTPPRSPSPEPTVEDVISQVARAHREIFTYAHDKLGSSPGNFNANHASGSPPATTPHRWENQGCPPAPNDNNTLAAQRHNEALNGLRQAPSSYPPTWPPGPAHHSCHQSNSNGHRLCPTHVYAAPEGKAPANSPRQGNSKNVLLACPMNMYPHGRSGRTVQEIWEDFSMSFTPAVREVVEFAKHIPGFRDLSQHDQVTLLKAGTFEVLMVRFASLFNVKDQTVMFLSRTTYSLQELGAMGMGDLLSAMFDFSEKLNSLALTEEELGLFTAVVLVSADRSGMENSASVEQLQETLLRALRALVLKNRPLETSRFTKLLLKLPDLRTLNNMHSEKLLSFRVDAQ
MIN6 prolif = inducers of beta-cell replication in MIN6 cells | MIN6 cells proliferation, ATPlite luminescence, 48 h; cells starved in 0.2% serum; 100% = growth in 10% serum | proliferation, % at 10 µM | 0.29% of 330,000 active | AID 2380;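 active = compounds whose signal lies at least 3.5 SD above the mean of all wells on their plate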;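 note: 0% = DMSO-treated cells in low-serum medium and 100% = 10% serum control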
PG9 bind confirm = PG9 antibody binding, confirmed | 90% of 1,500 active | inhibition, % at 6.7 µM | AID 651571 | TR-FRET PG9 antibody binding, biochemical | shares compounds with PG9 binder; in the data active = inhibition above about 9%
PGV04 Ab binding = counter-screen for PG9 binders: binding control antibody PGV04. shares compounds with PG9 binder. TR-FRET PGV04 antibody-gp120 binding, biochemical. inhibition, % at 6.7 µM. 95% of 1,500 active. AID 651604; in the data active = inhibition above about 9.5%
The depositor's hits bear a star; x = not tested or not shown. In the library only some 2.9% were active in any assay of this set; here they are far more common.

SMILES	iPSC survival up	TAG inh	T cruzi inh	PG9 binder	NR1D1 modulator	MIN6 prolif	PG9 bind confirm	PGV04 Ab binding
O=C1C(=O)N(Cc2cccnc2)C(c2ccc(Br)cc2)/C1=C(\O)c1ccc2c(c1)OCCO2 (stereo unspecified)	-0.6	x	-8.8	20.6*	-1.2	-2.7	31.4*	37.1*
Cc1ccc2c(Cl)c(C(=O)Nc3ccc4c(c3)OCO4)sc2c1	1.0	x	-4.2	14.4*	11.0	0.0	26.4*	52.8*
CC(C)C(NC(=O)c1ccccc1NC(=O)c1ccco1)C(=O)O (stereo unspecified)	0.1	x	-2.9	0.2	-4.1	-0.3	x	x
CCCn1c(=O)[nH]c(=O)c2c(C(F)(F)F)cc(-c3ccc(C)cc3)nc21	0.3	20.0	11.0	-1.0	6.7	-3.1	x	x
Cc1nn(-c2ccc(Cl)c(Cl)c2)c(C)c1C(=O)O	1.5	13.9	-29.1	-0.8	3.1	-1.0	x	x
CC(C)OCCCNC(=O)c1ccc2c(=O)n(Cc3ccc4c(c3)OCO4)c(=S)[nH]c2c1	0.1	18.5	7.2	-0.9	1.5	-4.5	x	x
O=C(NC(c1ccc(F)cc1)c1ccc2ccccc2n1)C1CCN(CCOc2ccc(Cl)cc2)CC1 (stereo unspecified)	-2.0	-7.5	x	-0.6	-3.0	x	x	x
CCOC(=O)/C(C#N)=C/Nc1cc(F)ccc1C	-0.5	10.2	-1.1	1.7	-0.1	1.1	x	x
COc1cccc(NC(=O)c2cnc(SCC(=O)NCc3ccc4c(c3)OCO4)n(C)c2=O)c1	-0.3	-20.5	2.1	25.6*	6.8	-6.7	30.4*	43.4*
CC(C)[C@H](NC(=O)c1ccccc1)C(=O)OCC(=O)NCc1ccc2c(c1)OCO2	-1.2	-7.7	x	-0.3	-0.9	-5.2	x	x
COc1ccc(CNC(=O)CN(C(=O)c2csnn2)c2ccc3c(c2)OCCO3)cc1	0.3	x	-2.4	1.4	-0.5	-0.6	x	x
Cc1cc(N2C(=O)C(O)=C(C(=O)c3cc4ccccc4o3)C2c2ccc(Cl)cc2)no1 (stereo unspecified)	0.2	x	-5.0	25.6*	7.0	-1.7	33.2*	51.0*
COc1cccc(C(=O)Nc2cc(C(=O)NCc3ccc(C)cc3)ccc2N2CCC3(CC2)CC(c2ccccc2)=NO3)c1	-3.0	3.6	13.4	11.2*	2.1	1.0	3.7	6.3
COC(=O)c1cc2c(-c3ccccc3)c(C)c3ccccn3c-2c1C(=O)OC	1.4	-15.8	42.2	25.6*	3.2	-6.2	34.8*	52.5*
O=C(COC(=O)c1ccccc1NC(=O)c1ccco1)Nc1ccc2c(c1)OCO2	0.0	-10.9	9.5	11.4*	-0.9	2.4	9.2*	11.9*
CN1CCN(c2ccccc2NC(=O)c2ccc(N3CCCCC3)c([N+](=O)[O-])c2)CC1	-0.5	13.9	5.8	0.9	-1.3	-1.7	x	x
Cc1ccc(-n2c(=S)[nH]c3c(oc4ccccc43)c2=O)cc1C	-2.1	6.4	8.3	19.9*	-7.1	0.0	11.1*	17.4*
CC(=O)c1cccc(NC(=O)CSc2nnc(-c3ccc(S(=O)(=O)N4CCCC4)cc3)o2)c1	0.7	x	-18.8	31.1*	8.4	-2.4	36.6*	45.8*
Cc1cccc(-n2c(-c3ccco3)n[nH]c2=S)c1	-1.4	x	-10.2	13.6*	-0.1	2.1	17.0*	19.5*
COC(=O)C1=CN(Cc2ccc(F)cc2)C=C(C(=O)OC)C1c1cc(OC)c(OC)c(OC)c1	-0.1	x	15.9	0.1	1.9	3.9	x	x
CCOC(=O)C1C(=O)CC(C)(O)C(C(=O)OCC)C1c1ccc(F)cc1 (stereo unspecified)	-2.4	x	-9.9	-0.9	-5.1	-0.3	x	x
O=C(Cc1ccccc1)NC(NC(=S)Nc1cc(Cl)ccc1Cl)C(Cl)(Cl)Cl (stereo unspecified)	-1.6	12.3	-7.4	-2.0	-3.9	-6.0	x	x
Cc1sc(NC(=S)NC(=O)C2CCCCC2)c(C(N)=O)c1C	-1.3	x	-5.5	31.6*	7.5	0.3	23.7*	31.1*
Cc1cc(N2C(=O)C(O)=C(C(=O)c3cc4ccccc4o3)C2c2cccc(Cl)c2)no1 (stereo unspecified)	-0.4	x	-5.6	26.6*	-1.9	-3.4	40.4*	56.0*
COc1ccc(/C(O)=C2/C(=O)C(=O)N(CCCN(C)C)C2c2cccc(Cl)c2)cc1OC (stereo unspecified)	-0.5	x	-12.6	46.9*	-2.9	0.0	16.6*	22.4*
C=CCn1c(=NC(=O)c2ccc(S(=O)(=O)N3CCc4ccccc4C3)cc2)sc2cc(S(N)(=O)=O)ccc21	-0.5	x	26.8	8.6	13.7	0.0	x	x
